Here are results for 8 substances from paper PMC2781304 (Biochemistry, 2009).

Values joined by “and” are separate entries in the source; they are usually repeats but may differ in a detail not shown here. Equal entries are not always repeated. Where two headings read alike, the source gives them in different places. Where no end group is shown, it is not given here.

In one experiment the test system is soluble receptor. As to conditions: cited from earlier work.
The subject of experiment [1] is IM-9 cell receptors. The note with it: cited from earlier work.
The subject of experiment [2] is receptors on the human placental membrane. The note with it: ref 62; cited from earlier work.
In another experiment the test system is HepG2 cells. The note with it: ref 31; cited from earlier work.
In a further experiment the test system is insulin receptor. The note with it: cited from earlier work.
The subject of a further experiment is rat adipocytes. The note with it: cited from earlier work.
Another experiment deals with rat fat pad. The note with it: relative to that of bovine insulin; cited from earlier work.
In a further experiment the test system is rat liver cells. The note with it: ref 20; cited from earlier work.
In the next experiment the test system is deoxyglucose transport. As to conditions: ref 19; cited from earlier work.
The test system of experiment [3] is IM-9 cell receptors. As to conditions: ref 19; cited from earlier work.
A further experiment relates to primary rat adipocytes. The experiment in a line: Insulin-stimulated lipogenesis. Format: cell-based. The note with it: for maximal lipogenesis: compared with human insulin; for metabolic potency relative to human insulin: lipogenesis in primary rat adipocytes. The procedure, abridged: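 Adipocytes from male Sprague-Dawley rat epididymal fat pads, collagenase-digested (1 mg/mL, 45 min, 37 °C) in KRH with 3.5% BSA, 0.2 uM adenosine and 2 mM glucose. […] Lipid-extracted label counted, background (tracer without hormone) subtracted. Triplicates, three experiments, four-parameter logistic fit for ED50.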

The test system of experiment [4] is NIH 3T3 fibroblasts overexpressing the wild-type human insulin receptor. The experiment in a line: [3H]thymidine incorporation. Format: cell-based, mouse. The note with it: for relative mitogenic potency over relative metabolic potency: thymidine incorporation versus lipogenesis in rat adipocytes. (Dividing cells build labelled thymidine or BrdU into new DNA.)
The next experiment has as its system isolated rat adipocytes. The note with it: ref 16-18; cited from earlier work.
For experiment [5] the following is noted: actual data were not shown; cited from earlier work.
The test system of experiment [6] is soluble IR ectodomain (sIR). Kind of experiment: Homologous competition for soluble IR ectodomain, PEG precipitation. As to conditions: 15 pM tracer, 16 h at 4 °C; % of human insulin. Format: binding.
The target in experiment [7] is T1, human insulin receptor on IM9 cells (Homo sapiens, UniProt P06213). The experiment in a line: Association kinetics of 125I-labeled insulins on IM9 cells. Type of experiment: binding. The note with it: 125I-labeled ligand, 15 °C.
T1 sequence (P06213 28-1370 isoform P06213-2 limits assumed): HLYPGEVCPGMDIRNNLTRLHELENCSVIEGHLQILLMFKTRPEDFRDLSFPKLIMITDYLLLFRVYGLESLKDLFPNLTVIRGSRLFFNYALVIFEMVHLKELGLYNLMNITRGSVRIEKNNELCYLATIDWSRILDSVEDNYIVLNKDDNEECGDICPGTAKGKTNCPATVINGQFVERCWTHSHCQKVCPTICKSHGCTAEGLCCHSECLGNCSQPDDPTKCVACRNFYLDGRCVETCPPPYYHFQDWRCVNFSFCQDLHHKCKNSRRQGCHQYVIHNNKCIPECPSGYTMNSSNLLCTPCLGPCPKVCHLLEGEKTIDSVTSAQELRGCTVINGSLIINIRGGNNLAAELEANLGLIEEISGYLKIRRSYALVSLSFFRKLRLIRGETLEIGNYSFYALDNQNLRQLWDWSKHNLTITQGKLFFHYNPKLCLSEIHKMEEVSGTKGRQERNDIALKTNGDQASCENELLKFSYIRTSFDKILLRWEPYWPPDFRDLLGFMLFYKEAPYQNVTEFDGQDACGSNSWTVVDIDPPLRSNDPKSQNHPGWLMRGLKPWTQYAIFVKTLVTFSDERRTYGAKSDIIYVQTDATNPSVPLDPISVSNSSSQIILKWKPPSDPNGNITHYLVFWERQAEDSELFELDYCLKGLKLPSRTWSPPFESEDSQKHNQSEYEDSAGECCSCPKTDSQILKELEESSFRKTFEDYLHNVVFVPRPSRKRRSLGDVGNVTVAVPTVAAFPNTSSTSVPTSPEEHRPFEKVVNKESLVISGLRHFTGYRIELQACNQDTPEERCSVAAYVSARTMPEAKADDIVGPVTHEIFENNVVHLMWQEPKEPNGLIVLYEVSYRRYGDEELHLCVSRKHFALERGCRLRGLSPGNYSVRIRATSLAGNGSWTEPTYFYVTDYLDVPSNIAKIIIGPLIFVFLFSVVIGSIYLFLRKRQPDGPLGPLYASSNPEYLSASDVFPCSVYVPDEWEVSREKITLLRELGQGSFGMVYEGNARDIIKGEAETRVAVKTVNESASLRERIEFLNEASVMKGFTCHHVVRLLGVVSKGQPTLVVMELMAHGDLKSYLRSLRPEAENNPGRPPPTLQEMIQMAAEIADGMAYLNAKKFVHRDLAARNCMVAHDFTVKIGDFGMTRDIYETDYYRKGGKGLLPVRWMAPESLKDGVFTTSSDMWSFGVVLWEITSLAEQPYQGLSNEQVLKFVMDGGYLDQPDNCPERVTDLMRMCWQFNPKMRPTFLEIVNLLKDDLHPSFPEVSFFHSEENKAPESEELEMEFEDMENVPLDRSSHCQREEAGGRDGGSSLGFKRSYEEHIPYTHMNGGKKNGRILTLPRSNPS
T1 sequence (P06213 763-1382 partner limits assumed): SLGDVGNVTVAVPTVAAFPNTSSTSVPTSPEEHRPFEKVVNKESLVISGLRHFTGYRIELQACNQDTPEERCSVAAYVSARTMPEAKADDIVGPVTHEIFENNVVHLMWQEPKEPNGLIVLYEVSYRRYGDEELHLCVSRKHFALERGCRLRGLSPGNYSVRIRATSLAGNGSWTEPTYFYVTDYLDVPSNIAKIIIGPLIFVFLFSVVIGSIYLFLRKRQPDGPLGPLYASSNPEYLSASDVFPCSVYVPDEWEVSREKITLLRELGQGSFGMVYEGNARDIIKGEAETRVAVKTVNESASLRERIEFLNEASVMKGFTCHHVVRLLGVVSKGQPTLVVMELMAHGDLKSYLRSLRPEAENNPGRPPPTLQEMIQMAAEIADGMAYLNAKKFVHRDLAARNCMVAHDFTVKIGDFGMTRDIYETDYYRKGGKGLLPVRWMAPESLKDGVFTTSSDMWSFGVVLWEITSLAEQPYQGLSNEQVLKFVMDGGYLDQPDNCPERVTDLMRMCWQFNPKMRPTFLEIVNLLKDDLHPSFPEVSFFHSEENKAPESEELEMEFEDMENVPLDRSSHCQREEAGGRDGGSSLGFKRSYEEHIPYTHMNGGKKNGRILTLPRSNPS
For experiment [8] the following is noted: ref 66; cited from earlier work.
Experiment [9] concerns the target T1, human insulin receptor on IM9 cells. Kind of experiment: Dissociation kinetics of 125I-labeled insulins from IM9 cells. Format: binding. The note with it: prebound 6 h at 15 °C, 40-fold dilution.

Consider “B17 to Val: human insulin with B17 substitution to Val (literature) [reference compound]”, for which, in the experiment with soluble receptor (solubilized receptor), the “reduction of affinity, substitutions at B17” value is given as 2.5 fold.

Regarding “B21 to Ala: human insulin with mutation of B21 to Ala (literature)”, the “affinity in IM-9 cells” value with IM-9 cell receptors [1] (ref 26) is given as 226%. In [2], the “decrease in the level of binding to receptors on the human placental membrane” value was roughly 2 fold.

Take “HisA8 human insulin: human insulin with the ThrA8 to His mutation (literature)”: the “affinity relative to human insulin in IM-9 lymphocytes” value in the experiment on IM-9 cell receptors [1] (ref 47, 56) is on record as 300%. In the experiment on HepG2 cells, the “affinity relative to human insulin in HepG2 cells” value was 327%.

Take “HisB10Asp: human insulin analogue, His to Asp at B10”: the “enhancement of the affinity and activity of human insulin” value with insulin receptor (ref 31, 46) is 3−5 fold.

As to “IleA10 with Ser: insulin with substitution of IleA10 with Ser as in IGF-I and IGF-II (literature) [reference compound]”, the loss of affinity in the experiment with insulin receptor (ref 64) was 5 fold.

“hagfish insulin: insulin from the Atlantic hagfish (Myxine glutinosa), gift from S. Falkmer (Insulin B chain RTTGHLCGKDLVNALYIACGVRGFFYDPTKM; Insulin A chain GIVEQCCHKRCSIYDLENYCN; ends and bridges not checked; cysteine pairing not given here; UniProt P01342 27-57; P01342 95-115, looked up)”: in the experiment with rat adipocytes (ref 16), the “biological activity in stimulating lipogenesis in rat adipocytes” value is 3.8%. For the same substance, the “biological activity in stimulating lipogenesis in rat adipocytes” value with rat adipocytes (ref 51) is recorded as 4.6%. In the experiment with rat adipocytes (same cells, relative to porcine insulin), the “biological potency in stimulating lipogenesis” value was 3−5%. Besides, in the experiment with rat fat pad, the “biological activity in rat fat pad” value is 7%. Also, the “potency in rat liver cells” value in the experiment with rat liver cells was 3%. Further, in the experiment on deoxyglucose transport, the “biological activity for deoxyglucose transport” value was 5−10%. Also, in the experiment on IM-9 cell receptors [3], the “maximal acceleration of dissociation of 125I-labeled porcine insulin” value is listed as “same maximal acceleration” and the “potency to accelerate the dissociation of 125I-labeled porcine insulin” value is 5 % of unlabeled porcine insulin. Besides, in the experiment on primary rat adipocytes, the maximal lipogenesis entry was “same maximal lipogenesis as human insulin”; the “metabolic potency relative to human insulin” value is 8.4% and 8%. In [4] (thymidine incorporation), the “mitogenic potency relative to human insulin” value was found to be 32%. Besides, the “relative mitogenic potency over relative metabolic potency” value in experiment [4] is reported as 3.8. The maximal stimulation in [4] (thymidine incorporation, difference not statistically significant) is on record as 75 % of that of human insulin. In addition, in the experiment on isolated rat adipocytes, the “affinity for isolated rat adipocytes, % of that of porcine insulin” value is given as 23%. In addition, in experiment [5], the “mitogenic:metabolic potency ratio” value is listed as 1.0. Also, the “relative affinity for the purified soluble human receptor ectodomain” value in [6] was found to be 22%. Further, in experiment [7], the “incubation time to reach apparent steady state of binding” value was determined as 4 h.

With “insulin Wakayama: insulin with a ValA3 to Leu mutation found in a diabetic patient”, the potency in [8] is listed as 0.2%.

For “lamprey insulin: insulin purified from the islet organ of the river lamprey L. fluviatilis (Insulin B chain SALTGAGGTHLCGSHLVEALYVVCGDRGFFYTPSKT; Insulin A chain GIVEQCCHRKCSIYDMENYCN; ends and bridges not checked; cysteine pairing not given here; UniProt P68988 1-36; P68988 37-57, looked up)”, in the experiment on primary rat adipocytes, the maximal lipogenesis result was “same maximal lipogenesis as human insulin”; the “metabolic potency relative to human insulin” value was 9.4% and 9%. Also, in the experiment on soluble receptor (ref 9), the “relative affinity for the soluble receptor based on IC50” value is 130%. For the same substance, the “mitogenic potency relative to human insulin” value in experiment [4] (thymidine incorporation) is on record as 54%. In experiment [4], the “relative mitogenic potency over relative metabolic potency” value is 5.8. In experiment [4] (thymidine incorporation, 10% FBS as maximal response), the maximal response result is reported as “same maximal response as serum or human insulin”. Also, the “dissociation of 125I-labeled ligand by dilution alone” value in experiment [9] is reported as “much slower”. Further, in experiment [7], the “incubation time to reach apparent steady state of binding” value is on record as 6 h.
